5HT1E antag = 5-HT1E receptor antagonists, primary screen, cell-based, HTS | actives 0.99% (n = 65,000) | 5-hydroxytryptamine receptor 1E (Homo sapiens), P28566 | CHO 5-HT1E Ga15 NFAT-bla reporter, FRET, antagonist | inhibition, % at 6 µM;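 active = inhibition above a set limit, the mean inhibition across every tested compound plus 3 SD, cut at about 29% in these data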;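 also: signal is the 460 over 535 nm emission ratio of beta-lactamase substrate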
Target sequence (P28566 whole entry, looked up): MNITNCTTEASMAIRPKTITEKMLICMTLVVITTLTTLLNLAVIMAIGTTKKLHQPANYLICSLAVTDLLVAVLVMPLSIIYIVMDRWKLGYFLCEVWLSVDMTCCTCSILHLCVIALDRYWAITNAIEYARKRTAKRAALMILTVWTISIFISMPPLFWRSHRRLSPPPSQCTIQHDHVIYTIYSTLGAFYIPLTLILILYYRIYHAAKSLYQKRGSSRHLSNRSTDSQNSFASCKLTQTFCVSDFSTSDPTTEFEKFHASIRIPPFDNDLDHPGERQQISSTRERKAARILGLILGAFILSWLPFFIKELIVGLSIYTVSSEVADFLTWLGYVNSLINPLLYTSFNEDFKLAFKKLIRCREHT
S1P3 agonist = human S1P3 receptor agonists, primary screen, cell-based, primary and confirmation, NFAT-BLA reporter; Sphingosine 1-phosphate receptor 3 (Homo sapiens), Q99500; S1P3 NFAT-BLA reporter cells, agonism, FRET ratio; relative to 1 µM S1P, basal subtracted; activation, % at 4.5 µM; actives 0.1% (n = 60,000);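 active = activation above the screen-wide mean plus 3 SD, cut at about 4.5% in these data, passing the limit was not always enough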
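Assay system: stable CHO line with human S1P3, Gα16, NFAT-BLA reporter; Detection: FRET β-lactamase substrate fluorescence, excitation 405 nm, 460/535 nm emission ratio, background-subtracted; Read-out: percent activation versus median 1 µM S1P response, basal-subtracted, per plate; Incubation: cells plated overnight, compound 4 h 37 °C, substrate 2 h RT.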
5HT1a antag = human 5-HT1a receptor antagonists, primary screen, cell-based, CHO, Ga15 NFAT-bla reporter; 5-hydroxytryptamine receptor 1A (Homo sapiens), P08908; CHO 5-HT1a Ga15 NFAT-bla reporter, antagonist mode; inhibition, % at 10 µM; actives 0.68% (n = 62,000);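 active = inhibition above the mean of all tested compounds plus 3 SD, cut at about 43% in these data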;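 also: receptor stimulated by 5-CT agonist at 100 nM near EC80; beta-lactamase reporter measured by ratiometric fluorescence of a cleavable substrate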
HTR1E agonist = 5-HT1E receptor agonists, primary screen, cell-based, HTS; activation, % at 6 µM; actives 0.69% (n = 65,000); 5-hydroxytryptamine receptor 1E (Homo sapiens), P28566; CHO 5-HT1E Ga15 NFAT-bla reporter, FRET; 0% DMSO wells, 100% control agonist wells;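 active = activation above a set limit, the screen-wide mean activation plus 3 SD, cut at about 8.5% in these data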
S1P1 ag pot = S1P1 agonists and agonism potentiators, primary screen, cell-based, primary and confirmation screens, CRE-bla reporter | S1P1 CRE-bla cells, forskolin, beta-lactamase FRET, potentiator mode; S1P1 agonist co-added at EC20, 2 nM; 100% = saturating reference agonist, 0% = basal | actives 0.57% (n = 56,000) | activation, % at 9.5 µM | Sphingosine 1-phosphate receptor 1 (Homo sapiens), P21453;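 active = activation above a cutoff set at the mean activation of all tested compounds plus 3 SD, cut at about 54% in these data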;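 also: forskolin at 4 µM as EC80 and the EC20 agonist is SEW2871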
5HT1a ag = human 5-HT1a receptor agonists, primary screen, cell-based, CHO, Ga15 NFAT-bla reporter | 5-hydroxytryptamine receptor 1A (Homo sapiens), P08908 | CHO 5-HT1a Ga15 NFAT-bla reporter, FRET ratio; 0% basal, 100% maximal reference agonist | activation, % at 10 µM | actives 0.56% (n = 65,000);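 active = activation above the screen-wide mean activation plus 3 SD, cut at about 19% in these data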
Numbers stand for hits; . = inactive; / = not tested or not shown. Sampled rows, rich in hits. Any-hit rate of the full collection: about 3%.

SMILES | 5HT1E antag | S1P3 agonist | 5HT1a antag | HTR1E agonist | S1P1 ag pot | 5HT1a ag
COc1ccccc1N=c1oc2cc(O)ccc2cc1C(=O)NCC1CCCO1 (stereo not given) | . | . | . | 14.7 | . | 53.6
CCCC1(CCC)NC(=O)NC1=O | . | . | . | . | . | .
O=C(CSc1nnc(Cn2nnc3ccccc32)o1)N(Cc1ccc(F)cc1)c1ccccc1 | . | . | . | . | 67.9 | .
COc1cccc(CNC(=O)Cn2cccc2)c1 | . | . | . | 23.8 | . | .
COc1ccc(C)cc1NC(=O)c1cnc2sccn2c1=O | . | . | . | . | . | .
O=C(Cc1ccc(-n2cccc2)cc1)NCc1cccs1 | 50.7 | . | . | . | . | .
CCOC(=O)c1[nH]c(C)c(C(=O)OCc2c(C)noc2C)c1C | . | . | . | . | . | .
O=C(Nc1c(F)cc(F)cc1Br)c1cc(-c2ccc(O)cc2)on1 | . | . | . | . | 99 | .
Clc1ccccc1OCCCCN1CCCC1 | . | . | . | 14.7 | . | .
COC(=O)c1ccc(OCC2c3cc(OC)c(OC)cc3CCN2C(=O)C2CC2)cc1 (stereo not given) | 34 | / | . | . | / | .
OC1CCN(c2c3c(nc4cc(-c5cccc(F)c5)nn24)CCCC3)CC1 | 31 | / | . | . | / | .
Cn1c2ccccc2c2nnc(SCN3C(=O)c4ccccc4C3=O)nc21 | . | . | . | . | . | .
CCOc1ccc(C)cc1S(=O)(=O)NC1CCCCC1 | . | . | . | . | . | .
COc1ccc2[nH]cc(C(O)CN3CCN(c4ccccc4)CC3)c2c1 (stereo not given) | . | . | . | . | . | .
COC(=O)c1ccc(Cn2cnc3c(cnn3-c3ccc(Cl)cc3)c2=O)o1 | . | . | . | . | . | .
Cc1cc(C)cc(OCC(=O)NCc2nc(-c3ccccc3)no2)c1 | . | . | . | . | . | .
CC(C)=CCSc1nnc([C@@H](NC(=O)OC(C)(C)C)C(C)C)o1 | . | . | . | . | . | .
Cc1noc(C)c1S(=O)(=O)N(CC(=O)Nc1ccc2c(c1)OCO2)c1ccc(C(C)C)cc1 | . | . | . | . | 79.2 | .
Cc1ccc(N2CC(C(=O)NCc3cccs3)CC2=O)cc1 (stereo not given) | . | . | . | . | . | .
CC(C)[C@H](NC(=O)OC(C)(C)C)c1nnc(SCC(=O)Nc2ccc(Br)cc2)o1 | . | . | . | . | 60.8 | .
CCN(CC)c1ccc2cc(C(=O)Nc3ccccn3)c(=O)oc2c1 | . | . | / | . | . | 57.3
Cc1onc(-c2ccccc2Cl)c1C(=O)N1CCCCC1C(=O)O (stereo not given) | . | . | . | . | . | .
Oc1ccc(CNc2ccccc2F)c2cccnc12 | . | . | . | . | . | .
CCCn1c2ccccc2c2nnc(SCC(=O)OC)nc21 | 29.5 | . | . | . | . | .
COc1ccc(N(CC(=O)NC2CCCC2)C(=O)Cn2nnc(-c3ccc(C)cc3)n2)cc1OC | . | . | . | 54.4 | . | .
SMILES | 5HT1E antag | S1P3 agonist | 5HT1a antag | HTR1E agonist | S1P1 ag pot | 5HT1a ag
CCOC(=O)C(C(C)=O)c1c(Br)c(O)c(O)c2c(C(=O)c3ccc(C)cc3)coc12 (stereo not given) | . | . | 44.9 | . | . | .
O=C(CN1CCCCC1)NCCNC(=O)CN1CCCCC1 | . | . | . | . | / | .
CCCN=Cc1sc2ccc(OCC)cc2c1O | . | . | . | 35 | . | .
CCCc1nc2oc3c(NCCOCCO)ncnc3c2c2c1COC(C)(C)C2 | 29.9 | . | . | . | . | .
CC1(C)Cc2c(C#N)c(NCCc3ccccc3)nc(-c3ccco3)c2CO1 | . | . | / | 9.1 | . | 49.5
O=C(NCc1ccc(F)cc1)c1cc(S(=O)(=O)N2CCOCC2)ccc1F | . | . | . | . | . | .
COCCNC(=O)c1ccc(Cn2c(=S)[nH]c3cc4c(cc3c2=O)OCO4)cc1 | . | / | . | . | / | .
CCn1c2ccccc2c2nnc(SCc3ccccc3)nc21 | 32.8 | . | . | . | . | .
CC(=O)N1CCc2cc(S(=O)(=O)NCCCN3CCN(Cc4ccccc4)CC3)ccc21 | . | / | . | 34.7 | / | .
O=C(CCN1C(=O)c2ccccc2C1=O)N1CCCCCC1 | . | . | . | . | . | .
Cc1nn(C)c(C)c1S(=O)(=O)N(CC(=O)Nc1ccc2c(c1)OCO2)c1ccc(C(C)C)cc1 | . | . | . | . | . | .
O=C(CN1C(=O)NC2(CCCCCC2)C1=O)N1CCC(Cc2ccccc2)CC1 | . | . | . | . | . | .
COC(=O)c1[nH]c2c(c1C)C(=O)CC(c1cccs1)C2 (stereo not given) | 57.5 | . | . | . | . | .
COC(=O)CSc1nc2cc(Cl)ccc2c(=O)n1C1CCCC1 | . | . | . | . | . | .
CCOc1ccc(-c2nc(CSCC(=O)N3CCN(c4cccc(OC)c4)CC3)c(C)o2)cc1 | . | . | . | . | 69 | .
c1coc(CNc2ncnc3c2oc2ccccc23)c1 | . | . | . | . | . | .
Fc1ccccc1N1CCN(c2ncnc3[nH]ncc23)CC1 | . | . | . | . | . | 310
CCC(=O)NCCc1cc2ccc(C)c(C)c2[nH]c1=O | . | . | . | . | . | .
COc1cccc2sc(=NC(=O)c3ccc(S(=O)(=O)N4CCOCC4)cc3)n(C)c12 | . | . | . | . | . | .
CCN(CC)c1ccc2cc(NC(=O)CCC(=O)O)c(=O)oc2c1 | 55.4 | . | . | . | 58.0 | .
O=C(CCN1C(=O)c2ccccc2C1=O)N1CCC(c2ccccc2)C1 (stereo not given) | . | . | . | . | / | 32
COc1ccccc1NC(=O)c1cc2ccc(O)cc2o/c1=N\O | . | . | . | . | . | .
CC(=O)N(C)c1ccc(NS(=O)(=O)Cc2ccccc2)cc1 | . | . | . | . | . | 68.9
Cc1cccc(Nc2nc(-c3ccccn3)cs2)n1 | 35.8 | . | 44.8 | . | . | .
COCCOC(=O)c1c(C)nc(SCC(=O)Nc2ccc(OC)cc2)c(C#N)c1-c1ccco1 | 34 | . | / | . | . | .
c1coc(CNc2ncnc3nc[nH]c23)c1 | . | . | . | . | . | .
